Screens: PubChem, Broad Institute
A selection: hits, their analogues and other compounds. The true share with any hit is near 2.6%.
DENV2 CPE: protects cells from dengue virus 2 cytopathic effect. CPE inhibition, % at 9.99 µM. hit rate 1.7% among 350,000. DENV2-infected cells, cytopathic effect rescue, plate reader. AID 651640; in the data active means CPE inhibition above about 20%, passing the limit was not always enough; inconclusive means no clear call, values can overlap the other calls; tested in BHK-21 cells;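 further: 0% = median of neutral control wells and 100% = median of positive control wells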
ERAP1 HTS inh: blocks human ERAP1 aminopeptidase activity. Q9NZ08. recombinant ERAP1, Leu-AMC fluorescence, 60 min. inhibition, % at 10.7 µM. hit rate 0.15% among 340,000;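 active means mean replicate inhibition of at least 30%, or all replicates individually reaching that 30% level; inactive means mean below 30% and not every replicate reaching it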;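 further: 0% = neutral control wells and 100% = L-leucinethiol positive control wells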
Target sequence (Q9NZ08 whole entry, looked up): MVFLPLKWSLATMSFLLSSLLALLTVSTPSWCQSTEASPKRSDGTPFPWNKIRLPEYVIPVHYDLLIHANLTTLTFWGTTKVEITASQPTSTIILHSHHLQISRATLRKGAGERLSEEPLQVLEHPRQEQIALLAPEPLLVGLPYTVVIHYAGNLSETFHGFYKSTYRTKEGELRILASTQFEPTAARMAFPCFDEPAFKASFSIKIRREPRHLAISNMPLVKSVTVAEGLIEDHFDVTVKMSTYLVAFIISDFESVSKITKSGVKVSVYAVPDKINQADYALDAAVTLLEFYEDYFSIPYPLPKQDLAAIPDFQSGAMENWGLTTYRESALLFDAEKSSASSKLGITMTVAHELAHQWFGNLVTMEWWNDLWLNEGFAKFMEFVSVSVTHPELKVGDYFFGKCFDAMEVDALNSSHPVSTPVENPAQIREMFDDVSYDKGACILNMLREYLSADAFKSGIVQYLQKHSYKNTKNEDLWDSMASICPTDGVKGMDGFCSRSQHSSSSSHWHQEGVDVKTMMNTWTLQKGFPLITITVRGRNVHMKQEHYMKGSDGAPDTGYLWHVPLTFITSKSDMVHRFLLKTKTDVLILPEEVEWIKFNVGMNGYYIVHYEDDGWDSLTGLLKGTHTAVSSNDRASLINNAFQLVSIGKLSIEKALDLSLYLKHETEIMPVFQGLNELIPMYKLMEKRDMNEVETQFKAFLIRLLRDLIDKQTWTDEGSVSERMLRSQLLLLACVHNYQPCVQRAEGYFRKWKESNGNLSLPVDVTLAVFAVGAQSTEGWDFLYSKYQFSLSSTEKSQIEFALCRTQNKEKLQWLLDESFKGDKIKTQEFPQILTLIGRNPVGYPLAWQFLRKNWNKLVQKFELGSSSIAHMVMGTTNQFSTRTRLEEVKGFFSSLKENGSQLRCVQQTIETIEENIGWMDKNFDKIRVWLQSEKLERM
GSIS activator: primary screen for activators of insulin secretion dependent on glucose, INS-1E cells, GLuc reporter luminescence; INS-1E GLuc reporter insulin secretion, 2-3 h; activation, % at 16.6 µM; hit rate 0.61% among 370,000; AID 743287;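 active means lowest replicate activation of at least 40%, so every replicate reaches that level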;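 further: 0% = median of neutral control wells and 100% = median of IBMX positive control wells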
CFTR F508del cor: correctors of CFTR F508del function in bronchial epithelial cells. CFBE cells, YFP halide quenching; stimulated with forskolin plus potentiator P3; % fluorescence drop versus neutral controls. activity (quench increase), % at 7.58 µM. hit rate 0.36% among 350,000;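 active means mean added fluorescence quench of at least 8% versus neutral control, with both replicates also reaching 8%; inconclusive means only one of the mean or replicate conditions met; inactive means mean below 8% and not both replicates reaching 8%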;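 further: cells transiently co-express mutant CFTR-F508del with the halide-sensitive YFP; corrector assay measuring rescue of mutant channel to the surface after 24 h compound exposure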
E-selectin induc: induces E-selectin expression in human endothelial cells; hit rate 0.37% among 260,000; HUVEC E-selectin immunofluorescence imaging; normalized: neutral wells 0, TNF-alpha wells 100; activation, % at 7.58 µM;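 active means mean E-selectin-positive cell signal at least 10% of the positive control, reached in at least 60% of replicates, without over 20% cell loss; inconclusive means no rule given, readout overlaps actives, possibly toxicity-flagged; inactive means the rest, including those meeting only one limit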
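System: HUVEC, human umbilical vein endothelial cells; quantity: 3,000 cells/well; buffer or medium: EGM-2 medium, gelatin-coated wells; dosing: single-point compound dose; detection: immunofluorescence imaging; evaluation: % PE-positive cells; benchmarks: TNF-alpha, DMSO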
miR-122 sensor: miR-122 inhibition in Huh7 cells; AID 602342; hit rate 0.3% among 340,000; activation (reporter increase), % at 12.5 µM; Huh7 miR-122 Renilla luciferase sensor, 48 h; neutral wells = 0, positive control = 100;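 active means mean replicate activation score at least 90 and every replicate individually at or above 90; inconclusive means only one of the two criteria met; inactive means neither criterion met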;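 further: higher luciferase means less miR-122 activity so hits act as miR-122 inhibitors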
* = called active by the depositor; u = inconclusive; x = no result shown; ! = not confirmed by another sample; [ ] = another dose, or the depositor's remark.

SMILES	DENV2 CPE	ERAP1 HTS inh	GSIS activator	CFTR F508del cor	E-selectin induc	miR-122 sensor
Cc1noc(C)c1NC(=O)Nc1ccc2c(c1)CC(=O)N([C@H](C)CO)C[C@@H](C)[C@H](CN(C)Cc1ccc(Oc3ccccc3)cc1)O2	9	x	-5	0	-9	-5[16.7 µM]
CN1CCN(C2CCN(c3ccc(Nc4nnc(Cl)c(Nc5ccccc5S(C)(=O)=O)n4)c(OC(CF)CF)c3)CC2)CC1	37*	10	-3	4	1	-1
O=C([C@H]1[C@H](CO)[C@H]2Cn3c(ccc(C4=CCCC4)c3=O)[C@@H]1N2C(=O)c1cccnc1)N1CCOCC1	19	-1	-4	-1	0	-6[16.7 µM]
CC(C)CC#Cc1ccc2c(c1)O[C@@H](CN(C)Cc1ccc(F)cc1)[C@H](C)CN([C@H](C)CO)S2(=O)=O	-9	1	46*	-4	0	-6[16.7 µM]
O=C(C[C@@H]1C[C@H]2c3cc(NS(=O)(=O)c4ccc(F)cc4)ccc3O[C@H]2[C@H](CO)O1)NC1CCCCC1	-5	5	3	-3	0	-1[16.7 µM]
C[C@H](CO)N1C[C@H](C)[C@H](CN(C)Cc2cccc(C(=O)O)c2)Oc2cc(C3=CCCC3)ccc2S1(=O)=O	44*	-2	4	1	0	-15[16.7 µM]
S=C(NCC1CCCCC1)Nc1ccc(Oc2ccccc2)cc1	-2	0	-2	2	-2	117*
Cc1noc(C)c1S(=O)(=O)Nc1ccc2c(c1)CC(=O)N([C@H](C)CO)C[C@H](C)[C@@H](CN(C)Cc1ccc(C(=O)Nc3ccccc3N)cc1)O2	40*	3	16	-2	x	x
C[C@@H]1CCCCO[C@@H](CN(C)CC2CC2)[C@H](C)CN([C@H](C)CO)C(=O)c2cc(NC(=O)CCCN(C)C)ccc2O1	43*	-4	13	1	0	x
C[C@H]1CN([C@@H](C)CO)C(=O)c2cccc(NC(=O)C3CC3)c2O[C@@H]1CN(C)C(=O)Nc1ccc(F)cc1	6	-2	15	2	0	3[16.7 µM]
Cc1ccc(S(=O)(=O)Nc2ccc3c(c2)C(=O)N([C@@H](C)CO)C[C@@H](C)[C@@H](CN(C)C(=O)NC2CCCCC2)OCCCC[C@@H](C)O3)cc1	-2	-1	-7	3	0	-5[16.7 µM]
COc1ccc(NC(=O)Nc2cccc3c2O[C@H](CN(C)Cc2ccccc2)[C@H](C)CN([C@H](C)CO)C3=O)cc1	30*	-2	0	1	0	2[16.7 µM]
C[C@@H]1CN([C@H](C)CO)C(=O)c2cccc(NS(=O)(=O)c3cn(C)cn3)c2O[C@@H]1CN(C)Cc1ccc(Cl)c(Cl)c1	-1	1	15	-2	67*	0[16.7 µM]
O=C(c1cccc(F)c1)N1CC(=O)N2[C@@H](CO)[C@@H](c3ccc(C4=CCCC4)cc3)[C@@H]2C1	-2	-2	1	0	0	x
Cc1c(C(=O)O)cccc1-n1c(C)cc(/C=C(/C#N)C(=O)NCc2ccccc2)c1C	12	5	0	1	83*	-5
O=S(=O)(Nc1cccc(-c2cn3c(n2)SCC3)c1)c1ccc(F)cc1F	-5	24	-12	3	1	4
Cc1cccc(-c2cc(N3CCCN(C)CC3)n3nccc3n2)c1	1	1	-7	-3	69*	-11
CCC(=O)N(C)C[C@@H]1Oc2cc(C#CCN(C)C)ccc2S(=O)(=O)N([C@@H](C)CO)C[C@H]1C	7	0	1	0	0	0[16.7 µM]
C[C@@H]1CCCCO[C@H](CN(C)C(=O)Nc2cccc3ccccc23)[C@@H](C)CN([C@@H](C)CO)C(=O)c2cc(NS(=O)(=O)c3ccccc3)ccc2O1	34*	3	-4	-1	x	x
Cc1cc2c(s1)Nc1ccccc1N=C2N1CCN(C)CC1	-7	2	x	9.4*	0	5
COc1ccc(-c2cn(CC[C@@H]3CC[C@H](NC(=O)Cc4ccccn4)[C@@H](CO)O3)nn2)cc1	22*!	0	-2	1	0	x
Cc1nn(C)c(Oc2ccccc2)c1CCNS(=O)(=O)c1ccc(Cl)cc1	x	x	x	x	-1	70
C[C@H](CO)N1C[C@H](C)[C@@H](CN(C)Cc2ccncc2)Oc2ccc(NC(=O)Nc3ccc(F)cc3)cc2CC1=O	1	0	2	-3	-4	0[16.7 µM]
CNS(=O)(=O)c1cccc(C(=O)OCC(=O)c2cc(C)n(CC3CCCO3)c2C)c1 (stereo unspecified)	2	0	-8	25*	-1	-3
C[C@H]1CN([C@@H](C)CO)S(=O)(=O)c2ccc(-c3ccccc3)cc2O[C@@H]1CN(C)Cc1ccncc1	-13	2	-29	1	0	0[16.7 µM]
SMILES	DENV2 CPE	ERAP1 HTS inh	GSIS activator	CFTR F508del cor	E-selectin induc	miR-122 sensor
COCC(=O)N1C[C@@H]2[C@H](c3ccccc31)[C@H](CO)N2Cc1ccc(OC)cc1	8	1	16	10*	0	-5[16.7 µM]
CCC(=O)N(C)C[C@@H]1Oc2cc(C3=CCCC3)ccc2S(=O)(=O)N([C@H](C)CO)C[C@H]1C	2	0	14	1	0	-3[16.7 µM]
CS(=O)(=O)N1CCN(c2ccccc2NC(=O)c2ccc(Br)o2)CC1	4	11	3	5	x	2
C[C@@H]1CN([C@H](C)CO)C(=O)c2cc(NC(=O)Cc3cn(C)c4ccccc34)ccc2O[C@@H]1CN(C)S(=O)(=O)c1ccc(Cl)cc1	16	0	1	-1	0	101*[16.7 µM]
O=C(NCCCN1CCOCC1)c1sc2cc(F)ccc2c1Cl	-1	-3	-2	x	x	-1
CNC(=O)C[C@H]1CC[C@@H]2[C@@H](COc3ccc(NC(=O)c4ccc(F)cc4)cc3C(=O)N2C)O1	x	x	-1	1	0	-1[16.7 µM]
C[C@@H]1CN([C@@H](C)CO)C(=O)c2cc(C#CCc3ccccc3)cnc2O[C@H]1CN(C)C(=O)C1CCCCC1	-2	-4	16	-2	0	-7[16.7 µM]
CC(C)(C)S(=O)N1Cc2cc(C(=O)NCc3ccc4c(c3)OCO4)nc(-c3cccc(-c4cccc(F)c4)c3)c2[C@@H]1CCO (stereo partly specified)	24*	-1	-4	1	0	x
C[C@H](CO)N1C[C@H](C)[C@H](CN(C)CC2CC2)Oc2cc(C#Cc3ccc(F)cc3)ccc2S1(=O)=O	3	7	-5	-1	0	-8[16.7 µM]
CC(=O)N(C[C@H]1N[C@H](CO)[C@H]1c1ccc(-c2ccc(F)cc2)cc1)C(C)C	64*	-1	-1	-1	0	-7[16.7 µM]
O=C(NCc1ccccc1)/C(=C\c1cccc([N+](=O)[O-])c1)NC(=O)c1ccco1	46*	15	2	1	0	2
O=C1NC(=S)S/C1=C\C=C\c1ccc([N+](=O)[O-])o1	-3	5	-63	-17	248*	u
CCCNC(=O)[C@@H]1[C@@H](CO)[C@@H]2Cn3c(ccc(/C=C/c4ccccc4)c3=O)[C@H]1N2C(=O)c1ccccc1	1	-2	-5	-2	0	19[16.7 µM]
COc1ccc(S(=O)(=O)N(C)C[C@@H]2Oc3ccc(NS(=O)(=O)c4ccc(F)cc4)cc3C(=O)N([C@H](C)CO)C[C@@H]2C)cc1	-1	0	-20	-3	0	-2[16.7 µM]
COc1ccc(S(=O)(=O)Nc2ccc3c(c2)CC(=O)N([C@H](C)CO)C[C@@H](C)[C@H](CN(C)C(=O)NC2CCCCC2)O3)cc1	3	2	-2	-2	48*	7[16.7 µM]
CCOc1ccc(NC(=O)C2CCN(S(C)(=O)=O)CC2)cc1	0	-1	-6	0	x	x
COCCNC(=O)[C@@H]1[C@@H](CO)[C@@H]2Cn3c(ccc(-c4ccccc4F)c3=O)[C@@H]2N1C(=O)C1CCCC1	-1	2	2	x	0	x
C[C@H](CO)N1C[C@H](C)[C@@H](CN(C)C)Oc2cc(C#CC3CCCC3)ccc2S1(=O)=O	9	-9	5	-2	1	25[16.7 µM]
